Compound activity (PubChem BioAssay)
CHRM4 agonist – CHRM4 agonism in calcium assay | activation, % at 3 µM | 0.14% of 360,000 active | CHO-K1 hM4/Gqi5, Fluo-8 calcium fluorescence; vehicle 0%, full acetylcholine response 100% | AID 624127 | P08173;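 active = activation above the run mean over all test wells plus 3 SD, cut at about 32% in these data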;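 also: peak over basal fluorescence ratio per well then scaled between controls; 0% = DMSO wells and 100% = acetylcholine at EC100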
Target sequence (P08173 whole entry, looked up): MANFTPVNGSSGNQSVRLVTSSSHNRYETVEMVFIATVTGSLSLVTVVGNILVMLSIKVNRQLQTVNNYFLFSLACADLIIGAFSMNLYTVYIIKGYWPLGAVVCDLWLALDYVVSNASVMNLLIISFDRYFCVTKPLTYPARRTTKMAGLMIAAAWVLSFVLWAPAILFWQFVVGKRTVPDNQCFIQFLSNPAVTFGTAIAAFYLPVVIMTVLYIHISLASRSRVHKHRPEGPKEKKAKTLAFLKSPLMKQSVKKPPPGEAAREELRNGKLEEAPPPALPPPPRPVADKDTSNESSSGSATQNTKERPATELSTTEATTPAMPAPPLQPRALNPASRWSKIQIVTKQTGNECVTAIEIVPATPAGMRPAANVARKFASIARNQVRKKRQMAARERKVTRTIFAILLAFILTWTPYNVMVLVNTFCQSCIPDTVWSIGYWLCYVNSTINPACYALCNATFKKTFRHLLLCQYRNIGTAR
CHRM5 agonist – CHRM5 agonism in calcium assay. P08912. CHO-K1 hM5 cells, Fluo-8 calcium fluorescence; 0% DMSO wells, 100% maximal acetylcholine response. activation, % at 3 µM. 0.19% of 360,000 active. AID 624037;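 active = activation above the run's mean over test compounds plus 3 SD, cut at about 23% in these data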;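 also: signal is peak over basal fluorescence ratio across the kinetic read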
CHRM5 antagonist – CHRM5 antagonism in calcium assay; 0.59% of 360,000 active; inhibition, % at 3 µM; P08912; CHO-hM5 cells, Fluo-8 calcium fluorescence, ACh EC80; AID 624040;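 active = inhibition above a per-plate cutoff, the mean of that plate's test compounds plus 3 SD, cut at about 27% in these data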;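 also: 0% = acetylcholine EC80 with DMSO and 100% = DMSO without agonist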
CHRM4 PAM – positive allosteric modulators of human muscarinic M4 receptor; P08173; CHO-K1 hM4/Gqi5, Fluo-8 calcium fluorescence, ACh EC20; 0% = ACh EC20, 100% = maximal ACh; activation, % at 3 µM; 0.4% of 360,000 active; AID 624126;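 active = activation above its plate's cutoff, the mean activation of sample wells plus 3 SD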
M4 antag – antagonists of human muscarinic M4 receptor (CHRM4); CHO-hM4 cells, ACh EC80, Fluo-8 calcium fluorescence; AID 624125; inhibition, % at 3 µM; 0.73% of 360,000 active;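 active = inhibition above its plate's cutoff, the mean inhibition of sample wells plus 3 SD, cut at about 27% in these data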;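 also: 0% = acetylcholine EC80 with DMSO and 100% = DMSO without agonist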
M5 PAM – positive allosteric modulators of human muscarinic M5 receptor; 0.3% of 360,000 active; CHO-K1 hM5, Fluo-8 calcium, ACh EC20 PAM; 0% = ACh EC20, 100% = ACh EC100; activation, % at 3 µM; P08912;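 active = activation above the run cutoff, the mean activation of all test compounds plus 3 SD, cut at about 18% in these data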
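system = human M5 receptor in CHO-K1 cells | compound = one concentration, 3 µM final (nominal) | schedule = Post-acetylcholine fluorescence recording 140 s | signal = Fluo-8 calcium dye fluorescence, kinetic read | benchmarks = low control EC20 acetylcholine (0%), high control EC100 acetylcholine (100%) | repeats = singlicate, one well per test compound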
Numbers without * were called inactive. Sampled rows, rich in hits. Any-hit rate of the full collection: about 1.9%.

SMILES	CHRM4 agonist	CHRM5 agonist	CHRM5 antagonist	CHRM4 PAM	M4 antag	M5 PAM
COc1cc(C(=O)NNC(=O)COc2ccc(Br)cc2)ccc1OCC(=O)N1CCOCC1	1	5	10	9	3	6
CCCCOc1ccc(Cc2c(O)nc(SC)[nH]c2=O)cc1	5	7	30*	18*	18	51*
COc1ccc(N(C(=O)COc2ccccc2OC)S(=O)(=O)c2ccc(C)cc2)cc1	1	-4	-3	26*	-6	6
Cc1cc(C)cc(C(=O)NCC(=O)OCC(=O)NCC(F)(F)F)c1	1	1	-9	2	12	18*
CC(C)c1ccc(NC2CCCN(C(=O)CCN3CCCC3=O)C2)cc1 (stereo not given)	1	-1	1	-3	-2	4
COc1ccc(CN(CCC(c2ccccc2)c2ccco2)C(=O)c2ccco2)cc1 (stereo not given)	4	-2	13	-9	7	-11
C[N+](C)(C)CC/C=C1/c2ccccc2CSc2ccccc21	0	-12	99*	-18	96*	-26
C=CCn1c(SCC(=O)NCCC2=CCCCC2)nc2ccc(Cl)cc2c1=O	1	4	2	5	-14	30*
CC(C)Cn1c(=O)c(C(=O)Nc2ccccc2S(N)(=O)=O)c(O)c2ccccc21	0	1	-8	16	0	15
CCN(C(=O)CC(C)C)c1nnc(Cn2nnc3ccccc32)s1	9	5	2	-7	-3	-12
CN(CC(=O)Nc1cccc(C#N)c1)Cc1ccc(Cl)cc1	3	-4	6	6	-9	1
COc1ccc(OC)c(NC(=O)C2(C)CCN2Cc2ccsc2)c1 (stereo not given)	-2	-2	0	-1	9	-7
CCc1nc2ccc(C(=O)NCc3ccc(OC)cc3)cn2c1N(C)Cc1ccc(OC)cc1	6	-3	-1	-12	13	-13
CC(=O)C1=C(O)C(=O)N(c2cc(C(C)(C)C)on2)C1c1ccc(Br)cc1 (stereo not given)	0	3	0	30*	-1	6
CCOC(=O)c1sc2nc(C)cc(C)c2c1N	1	-3	-2	51*	28*	-2
COC(=O)[C@@]12C[C@@H](CC(=O)NCc3ccc(C)o3)C(=O)N(CCc3ccc(OC)c(OC)c3)C1=CCC(C)(C)C2	11	3	0	11	-12	-7
Cc1ccc(C(=O)OCC(=O)NCCc2ccc(F)cc2)cc1S(=O)(=O)N1CCOCC1	4	2	10	2	8	-3
CCCCn1nnnc1C1(C)CCC(=O)N1Cc1ccc(C)cc1 (stereo not given)	2	5	-6	18	-4	5
N#CC(C#N)=C(Nc1ccc(F)cc1)SCc1cccc(Br)c1	10	6	32*	-15	19	-19
Cc1nn2c(SCC(=O)c3cccs3)cc(C(C)(C)C)nc2c1-c1ccccc1	1	0	6	7	-3	2
CC(=O)c1c(C)[nH]c(C(=O)OCCCCN2C(=O)c3ccccc3C2=O)c1C	22	9	31*	-15	10	-24
COc1ccc2c3c(cccc13)C(=O)CC2	78*	34*	29*	-22	26	-10
CCOC(=O)c1ccc(NC(=S)NCCc2ccccc2F)cc1	27	3	30*	-25	29*	-34
O=C(Nc1ccccc1Cl)c1cc(S(=O)(=O)N2CCOCC2)cs1	2	-3	0	0	3	-1
Cc1ccc(-n2nc3ccc(N)cc3n2)cc1Cl	-1	1	4	-3	10	-3
C[C@H]1CN([C@@H](C)CO)S(=O)(=O)c2ccc(C#Cc3ccccn3)cc2O[C@@H]1CN(C)C(=O)C1CC1	1	-1	11	0	-3	-1
CCOC(=O)C(C)c1nn(C)c(=O)c2ccccc12 (stereo not given)	5	-10	7	-6	3	-18
